Measured values published in paper PMC3818134 (Clinical cancer research : an official journal of the …, 2013).

Legend:
pSer473AKT in RD cells = assay: Western immunoblot biomarker time course in RD cells; format: cell-based, human; details: 0.5× and 1.0× GI50 concentrations, 48hr time course
In short: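 RD cells (DMEM, 10% FBS, 37°C, 5% CO2) treated with test compounds singly or combined; protein extracted at time points over 48 hr. Lysates BCA-quantified, 10 μg on Bis-Tris or Tris-Acetate gels, PVDF transfer, primary 1:1,000 overnight 4°C, HRP secondary 1:10,000 2 h RT, ECL Plus, phosphorimager quantitation. Control and treated loaded side by side; treated/control phospho-levels given as % of time 0.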

RD cells = assay: GI50; format: cell-based, human; details: RD cells with NRAS mutation
In short: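 RD cells in DMEM with 10% FBS at 37°C, 5% CO2. Compounds prepared as 10mM stocks, then diluted in medium. MTS read-out after 72hr continuous exposure; GI₅₀ = concentration giving 50% inhibition of proliferation. Isobologram: GI₅₀ of each single agent, plus GI₅₀ of one agent at several fixed sub-GI₅₀ concentrations of the other. These are plotted on the axes, with a diagonal line as theoretical additivity.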

[1] = Plasma and tumor pharmacokinetics; format: in vivo, mice; details: for plasma level 16hrs following treatment: 10mg/kg p.o., mice bearing RD xenografts; for plasma concentrations when administered alone: AZD8055 compared with NVP-BEZ235
In short: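 Female 6-8 week athymic nude (Ncr) mice carried subcutaneous RD xenografts (5 × 10⁶ cells, 25% matrigel). Oral dosing at 0.1mL/10g: MEK inhibitor 10mg/kg in 10% DMSO water; TORC1/2 inhibitor 10 or 20mg/kg in acidified water; PI3K/mTOR inhibitor 25mg/kg in 10% NMP/90% PEG300. Given alone or combined. Plasma and tumors were sampled at various times (n=3), or 3hrs after the final daily dose (19-22 days). Analysed by LC-MS/MS with MRM.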

pERK1/2 in RD cells = assay: Western immunoblot biomarker time course in RD cells; format: cell-based, human; details: 0.5× and 1.0× GI50 concentrations, 48hr time course
In short: (§1)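 RD cells (DMEM, 10% FBS, 37°C) were treated with single agents or the combination at 0.5× and 1.0× GI₅₀ concentrations and sampled at time points up to 48h. Lysates (10μg) were run on Bis-Tris/Tris-Acetate gels and transferred to PVDF. Primary antibody 1:1,000 overnight at 4°C; HRP secondary 1:10,000 for 2h at room temperature; ECL Plus detection. PhosphorImager quantitation; treated/control levels expressed as % of time 0.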

[2] = system: stable p110α KD and control (CONSH) cell lines (RH30, RMS-1, RD, RMS-YM); assay: MTS growth inhibition in paired CONSH and stable p110α KD lines; format: cell-based, human; details: MTS growth inhibition curves, 72hr exposure
In short: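 Lines were transduced with lentiviral PIK3CA or control shRNA at MOI 10 with polybrene (4μg/ml). Puromycin selection (2.5μg/ml) ran from day 2, and stable lines were derived over about 4 weeks. Cells were grown in DMEM with 10% FBS at 37°C, 5% CO2. MTS growth inhibition curves were run after 72hr continuous exposure to the test compound, diluted from 10mM stock.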

MEK1/2 = details: read-out: IC50 concentration for MEK1/2; cited from earlier work
[3] = system: pS6 in RD xenograft tumors; assay: Tumor PD biomarker, MSD immunoassay; format: in vivo, mice; details: RD xenografts, end of therapeutic study
In short: (§2)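 Female 6-8-week athymic nude (Ncr) mice bore subcutaneous flank RD xenografts (5 × 10⁶ cells in 25% matrigel). Once tumors reached ≈5 mm (n=6/group), mice received daily oral dosing for 19-22 days, alone or combined, with vehicle controls: MEK inhibitor 10mg/kg (10% DMSO water), TORC1/2 inhibitor 10 or 20mg/kg (acidified water), PI3K/mTOR inhibitor 25mg/kg (10% NMP/90% PEG300). Tumors were excised and snap-frozen at termination. MSD electrochemiluminescence gave phospho/total ratios in 10μg lysate.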

[4] = system: pAKT (Ser473) in RD xenograft tumors; assay: Tumor PD biomarker, MSD immunoassay; format: in vivo, mice; details: RD xenografts, end of therapeutic study
In short: as §2

[5] = system: pERK in RD xenograft tumors; assay: Tumor PD biomarker, MSD immunoassay; format: in vivo, mice; details: RD xenografts, end of therapeutic study
In short: as §2

pS6 in RD cells = assay: Western immunoblot biomarker time course in RD cells; format: cell-based, human; details: 0.5× and 1.0× GI50 concentrations, 48hr time course
In short: as §1

p110α = assay: PI3K isoform inhibition profile, p110α versus other isoforms; format: biochemical; details: Suppl Fig S4A
mTor = details: cited from earlier work
PI3K/mTORC1/2 = details: cited from earlier work
p110β = assay: PI3K isoform inhibition profile, p110β versus p110α; format: biochemical; details: Suppl Fig S4A
[6] = 10mg/kg p.o. each, versus alone

Row | SMILES | plasma concentration range in combination with AZD6244 versus alone ([1]; 3hrs following the final dose) | plasma concentrations when administered alone ([1]; 3hrs following the final dose) | single-agent sensitivity of RD cells (RD cells) | plasma level 16hrs following treatment [1] | pERK levels (pERK1/2 in RD cells) | sensitivity of stable p110α KD lines compared with CONSH counterparts [2] | change of tumor S6 phosphorylation [3] | change of tumor AKT phosphorylation [4] | further results
1 | Cn1cnc2c(F)c(Nc3ccc(Br)cc3Cl)c(C(=O)NOCCO)cc21 [AZD6244] | – | – | relatively resistant | close to, or below, the limit of detection | ablated pERK levels at all time points and both concentrations | only the RMS-1 KD line (lacking both p110α and p110δ) exhibited significantly enhanced sensitivity | – | – | pSer473AKT levels (pSer473AKT in RD cells): increased p^Ser473AKT levels; elimination phase in combination with AZD8055 [1, 6]: extended; peak plasma concentrations in combination with AZD8055 [1, 6]: reduced; plasma AZD6244 concentrations in combination with NVP-BEZ235 ([1]; 3hrs following the final dose): reduced plasma concentrations of AZD6244 to a similar extent as AZD8055; IC50 (MEK1/2): 14 nM
2 | Nc1cc(C(F)(F)F)c(-c2cc(N3CCOCC3)nc(N3CCOCC3)n2)cn1 [BMK120] | – | – | – | – | – | No differences in sensitivity | – | – | selectivity for p110α versus the other isoforms (p110α): modestly selective for p110α versus the other isoforms
3 | Cc1cc(C(C)Nc2ccccc2)c2nc(N3CCOCC3)cc(=O)n2c1 (stereo not drawn) [TGX221] | – | – | – | – | – | only the RMS-1 stable KD cell line, with minimal p110α and δ expression, showed increased sensitivity | – | – | selectivity for p110β versus p110α (p110β): 78 fold
4 | FC(F)c1nc2ccccc2n1-c1nc(N2CCOCC2)nc(N2CCOCC2)n1 [ZSTK474] | – | – | – | – | – | increased sensitivity | – | – | IC50 (mTor; read-out: IC50 against mTor): 377 nM

The next lines start with results.

Row | plasma concentration range in combination with AZD6244 versus alone ([1]; 3hrs following the final dose) | plasma concentrations when administered alone ([1]; 3hrs following the final dose) | SMILES | single-agent sensitivity of RD cells (RD cells) | plasma level 16hrs following treatment [1] | pERK levels (pERK1/2 in RD cells) | sensitivity of stable p110α KD lines compared with CONSH counterparts [2] | change of tumor S6 phosphorylation [3] | change of tumor AKT phosphorylation [4] | further results
5 | increased | in the same range | COc1ccc(-c2ccc3c(N4CCOC[C@@H]4C)nc(N4CCOC[C@@H]4C)nc3n2)cc1CO [AZD8055] | relatively resistant | close to, or below, the limit of detection | increased pERK levels | more sensitive to mTOR inhibition than their CONSH counterparts | equally efficient in reducing AKT and S6 phosphorylation | equally efficient in reducing AKT and S6 phosphorylation | plasma and tumor levels in combination with AZD6244 [1, 6]: higher; change of tumor pERK levels [5]: increased pERK levels to a greater extent than NVP-BEZ235; pS6 levels / inhibition of S6 phosphorylation (pS6 in RD cells): concentration dependent
6 | increased | in the same range | Cn1c(=O)n(-c2ccc(C(C)(C)C#N)cc2)c2c3cc(-c4cnc5ccccc5c4)ccc3ncc21 [NVP-BEZ235] | – | – | – | more sensitive to mTOR inhibition than their CONSH counterparts | equally efficient in reducing AKT and S6 phosphorylation | equally efficient in reducing AKT and S6 phosphorylation | concentrations at which it predominantly inhibits mTOR (mTor): less than 100 nM; concentrations at which it is a dual PI3K/mTORC1/2 inhibitor (PI3K/mTORC1/2): above 500 nM
